Screens as filed in PubChem.
The list is not random: actives were taken first. Their share in the collection is about 0.72%.
mIAP block: blocks mouse intestinal alkaline phosphatase. purified mouse IAP, CDP-Star luminescence, 30 min. inhibition, % at 10 µM. 0.2% of 330,000 active. AID 2806;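 active = inhibition of at least 40% at 10 µM in the primary screen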;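 note: plate controls were DMSO with enzyme for no effect and no enzyme wells for full effect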
hIAP inh: human IAP inhibition | purified IAP, CDP-Star luminescence, 30 min | AID 2544 | P09923 | 0.12% of 330,000 active | inhibition, % at 10 µM;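 active = inhibition reaching a set limit with compound at 10 µM in the primary screen, cut at about 35% in these data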;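 note: plate controls were DMSO wells with enzyme for no effect and no-enzyme buffer wells for full effect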
Target sequence (P09923 whole entry, looked up): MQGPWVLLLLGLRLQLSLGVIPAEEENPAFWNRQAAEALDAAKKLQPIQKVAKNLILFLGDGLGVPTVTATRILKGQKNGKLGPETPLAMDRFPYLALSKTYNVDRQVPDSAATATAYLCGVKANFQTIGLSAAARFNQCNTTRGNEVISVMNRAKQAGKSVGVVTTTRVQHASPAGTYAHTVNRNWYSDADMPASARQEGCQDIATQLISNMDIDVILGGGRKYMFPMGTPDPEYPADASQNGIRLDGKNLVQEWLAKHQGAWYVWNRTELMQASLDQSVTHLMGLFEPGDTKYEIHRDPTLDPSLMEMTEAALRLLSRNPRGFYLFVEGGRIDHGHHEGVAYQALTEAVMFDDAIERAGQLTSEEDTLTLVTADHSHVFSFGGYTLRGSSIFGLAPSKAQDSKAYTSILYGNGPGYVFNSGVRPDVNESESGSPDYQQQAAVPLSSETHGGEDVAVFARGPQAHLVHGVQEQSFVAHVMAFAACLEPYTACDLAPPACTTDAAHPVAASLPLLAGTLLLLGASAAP
mIAP activ: mouse IAP activation; activation factor at 10 µM; muIAP, CDP-Star luminescence, 30 min; hits give high values; 1 = vehicle-only enzyme signal, 0 = enzyme-free wells; 0.24% of 330,000 active;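 active = activation factor of at least 2 at 20 µM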
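System: mouse IAP enzyme. Reagent: CDP-Star chemiluminescent phosphatase substrate. Benchmarks: DMSO wells, no-enzyme wells. Times: 30 min enzyme-substrate-compound incubation at room temperature. Detection: luminescence from enzymatic CDP-Star hydrolysis. Doses: test compounds delivered from DMSO solution.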
hIAP activ: human IAP activation. purified human IAP, CDP-Star luminescence, 30 min; hits give high values; 1 = vehicle-only enzyme, 0 = enzyme-free background. activation factor at 10 µM. 0.16% of 330,000 active;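 active = activation factor of the enzyme at least 2-fold when tested at 20 µM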
bIAP act: intestinal alkaline phosphatase (bovine) activation; activation factor at 20 µM; AID 1016; purified bovine IAP, CDP-star luminescence, 30 min; hits give high values; fold of DMSO-control signal, blank-subtracted; 0.17% of 200,000 active;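 active = activation factor of 2 or more at 20 µM, a signal rise over negative controls twice the positive control's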
bIAP inh: intestinal alkaline phosphatase (bovine) inhibition; purified bovine IAP, CDP-star luminescence, 30 min; inhibition, % at 20 µM; 190,000 tested, under 10 active; AID 1019;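 active = over 50% inhibition of intestinal alkaline phosphatase at 20 µM in the single-dose screen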
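System: purified bovine intestinal alkaline phosphatase (IAP) enzyme; Input: IAP diluted 1/65,000,000 in the well; Measured by: CDP-star luminescence signal; Compound dosing: 20 µM single dose; Incubation: 30 min reaction at room temperature.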
mIAP inh conf: mouse IAP inhibition confirmation. shares compounds with mIAP block. purified mouse IAP, CDP-Star luminescence, 30 min. 4.7% of 11,000 active. inhibition, % at 10 µM. AID 434971;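 active = inhibition of at least 40% at 10 µM in either of the two replicates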;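 note: plate controls were DMSO wells with enzyme for no effect and buffer wells lacking enzyme for full effect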
Active calls of the source: *; i = inactive; . = no result given; ! = not active in a repeat.

SMILES	mIAP block	hIAP inh	mIAP activ	hIAP activ	bIAP act	bIAP inh	mIAP inh conf
Cn1c(/C(C#N)=C(\O)c2cc(Cl)sc2Cl)nc2ccccc21	6	21	0.94	0.79	.	.	.
Cc1ccc(C(=O)Nc2ccc(N3CCN(C(=O)c4cccs4)CC3)cc2)c(Cl)c1	-10	-3	1.1	1	.	.	.
Cc1cccc(NC(=S)NC2CC3CCCC(C2)N3CC(C)C)c1 (stereo unspecified)	-154	7	2.5*	0.93	1	1	-145
CC1=NN2C(=N)/C(=C\c3ccc(SCc4ccccc4)o3)C(=O)N=C2S1	15	0	0.85	1	0.9	14	.
O=c1oc2cc([N+](=O)[O-])ccc2nc1/C=C(O)/C=C/c1ccccc1	69*	0	0.31	1	.	.	76*
CC(=O)N1CCN(Cc2nc3cc(NC(=O)COc4cccc(C)c4)ccc3n2C)CC1	2	0	0.98	1	.	.	.
COc1ccc(C)cc1NS(=O)(=O)c1ccc2c(c1)N(C)CCO2	2	0	0.98	1	.	.	.
Oc1c(C=C2N=c3ccccc3=N2)sc(=S)n1-c1ccc(F)cc1	37	-18	0.63	1.2	1	1	38*
CCOC(=O)c1sc(N=NC2=C(O)CC(C)(C)CC2=O)c(C(=O)OCC)c1C	-297	-25	4*	1.2	1.1	-10	-210
CCCN1C=CC(=CC=C(C#N)C#N)C=C1	30	11	0.7	0.89	.	.	.
O=C(COC(=O)COc1ccc(Br)cc1)Nc1ccc2c(c1)OCCO2	2	3	0.98	0.97	.	.	.
C1CCN(C2CCN(c3nc4nonc4nc3N3CCSCC3)CC2)C1	7	13	0.93	0.87	1.1	-12	.
O=C(Nc1cnn(Cc2ccccc2)c1)NC12CC3CC(CC(C3)C1)C2	-112	16	2.1*	0.84	1	4	-105
Cc1ccc(N2C(=O)/C(=C\c3ccco3)SC2=S)cc1	55*	7	0.45	0.93	0.9	6	65*
Cc1ccc(/C=C2\SC(=S)N(C3CCS(=O)(=O)C3)C2=O)cc1 (stereo unspecified)	14	2	0.86	0.98	0.8	19	.
O=C(NC[C@@H]1CC[C@@H](Cc2ccc(-c3ccccc3)cc2)O1)Nc1ccc(Br)cc1	-325	.	4.2*	.	.	.	-310
O=C(N/N=C/c1ccco1)c1cccc(S(=O)(=O)Nc2ccccc2Cl)c1	54*	10	0.47	0.9	0.7	27	61*
Cc1cc(C)cc(NC(=O)Nc2cc(S(=O)(=O)N(C)C)ccc2C)c1	-388	-2	4.9*	1	.	.	-243
CC(=O)Nc1ccc(C(=O)OCC(=O)NCc2cccs2)cc1	3	1	0.97	0.99	.	.	.
Cc1cc(NC(=O)CSc2ncnc3sccc23)no1	2	6	0.98	0.94	1	-4	.
c1coc(CSSCc2ccco2)c1	71*	-2	0.29	1	.	.	75*
O=C(c1cccc(C(F)(F)F)c1)C1CCCN(C(=O)CN2CCOC2=O)C1 (stereo unspecified)	7	-5	0.93	1.1	.	.	.
CCOc1ccc(S(=O)(=O)Nc2cc(Sc3ncn[nH]3)c3oc(=O)sc3c2)cc1	72*	13	0.28	0.87	1.4	-35	82*
CCC1=NN2C(=N)/C(=C/c3c(C)nn(-c4ccccc4)c3Cl)C(=O)N=C2S1	-8	-6	1.1	1.1	0.9	5	.
C#CCOCCOCCOCCNc1nc(N2CCN(C(=O)CCCCCCCCCCNC(=O)[C@H]([C@@H](C)CC)n3cc(CCCCN=C(N)N)nn3)CC2)nc(N2CCN(C(=O)CCCCCCCCCCNC(=O)[C@H](CO)n3cc(CCCCCN)nn3)CC2)n1	i	-38	6.4*	1.4	.	.	i
CCn1cc(CNCc2cn(-c3ccccc3C)nc2-c2ccc(OC)c(F)c2)cn1	4	5	0.96	0.95	1	0	.
O=C(CSc1nnc(-c2ccco2)c(-c2ccco2)n1)c1ccccc1	50*	-19	0.5	1.2	1	2	51*
